Experimental findings from ChEMBL document CHEMBL1123760, “Synthesis and oral antifungal activity of novel azolylpropanolones and related compounds” (1987) are described below.

Holding throughout (assay type): functional
In test [1] the test system is Aspergillus fumigatus. The experiment in a line: In vitro antifungal activity against Aspergillus fumigatus. The note with it: Aspergillus fumigatus; read-out: MIC. The procedure, abridged: (§1)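 Broth microdilution MIC in Sabouraud's glucose broth; final inocula 1 × 10^5 cells/mL (yeast) or 1 × 10^5 conidia/mL (mold and dermatophyte).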
Test [2] relates to Candida albicans. The experiment in a line: In vitro antifungal activity against Candida albicans. Conditions: Candida albicans; read-out: MIC. The procedure, abridged:
as §1

Test [3] relates to Candida albicans. The experiment in a line: Minimum effective concentration for inhibition of pseudomycelium formation in Candida albicans. Conditions: Candida albicans; read-out: MEC. The procedure, abridged: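 C. albicans KE-2 (clinical isolate) at a final 1 × 10^6 yeast cells/mL in EMEM with 20% calf serum; compounds diluted by the same microtiter system as for MICs. After incubation, wells were Giemsa-stained (5% in phosphate buffer) and read by microscope. MEC is the lowest concentration preventing typical pseudomycelium formation.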

The test system of test [4] is Mus musculus. The experiment in a line: Ratio of in vivo number of survivors / total infected. Set-up: reference not given here.
In test [5] the test system is Trichophyton benhamiae. As to the kind of experiment: In vitro antifungal activity against Trichophyton asteroides. The note with it: Trichophyton benhamiae; read-out: MIC. The procedure, abridged: as §1

Values after ≈ are worked out from the molar mass of the structure shown.

Consider `O=C(c1ccccc1Cl)C(O)(Cn1cncn1)c1ccc(F)cc1` (stereo not given), for which the MIC is > 100 µg/mL in test [1], 100 µg/mL (≈ 289 µM) in test [2] and 0.4 µg/mL (≈ 1.16 µM) in test [5]. Also, in test [3], the minimal effective concentration was 10 µg/mL. In test [4], the No. of survivors was found to be 0.

As to `O=C(c1ccccc1F)C(O)(Cn1cncn1)c1ccc(Cl)cc1Cl` (stereo not given), the results for the MIC in test [1], in test [2] and in test [5] were > 100 µg/mL, 100 µg/mL (≈ 263 µM) and 0.1 µg/mL (≈ 0.263 µM), respectively. Besides, the minimal effective concentration in test [3] was found to be 0.04 µg/mL. The No. of survivors in test [4] is listed as 7.

In the case of `O=C(c1ccc(F)cc1)C(O)(Cn1cncn1)c1ccccc1Cl` (stereo not given), the values for the minimum inhibitory concentration (MIC) in test [1], in test [2] and in test [5] were > 100 µg/mL, 100 µg/mL (≈ 289 µM) and 1.6 µg/mL (≈ 4.63 µM), respectively. Further, in test [3], the minimal effective concentration was determined as 2.5 µg/mL. Further, the No. of survivors in test [4] turned out to be 8.

For `O=C1O[C@H](c2ccccc2Cl)[C@@](Cn2cncn2)(c2ccccc2Cl)O1`, the MIC was > 100 µg/mL in test [1], > 100 µg/mL in test [2] and 12.5 µg/mL (≈ 32 µM) in test [5]. In test [3], the minimal effective concentration came out at 0.31 µg/mL. Moreover, the No. of survivors in test [4] came to 0.

Take `O=C(c1ccccc1Cl)C(O)(Cn1cncn1)c1ccc(Cl)cc1` (stereo not given): the minimum inhibitory concentration (MIC) in test [1] was > 100 µg/mL; in test [2] it was > 100 µg/mL; in test [5], 0.4 µg/mL (≈ 1.1 µM). Also, in test [3], the minimal effective concentration was > 20 µg/mL. Moreover, the No. of survivors in test [4] amounted to 0.

As for `CC(C)C(=O)C(O)(Cn1ccnc1)c1ccc(Cl)cc1` (stereo not given), the minimal inhibitory concentration (MIC) in test [1] was 25 µg/mL (≈ 85.4 µM); in test [2], > 100 µg/mL; in test [5], 0.2 µg/mL (≈ 0.683 µM). In addition, the minimal effective concentration in test [3] turned out to be 0.08 µg/mL. The No. of survivors in test [4] was 2.

In the case of `CC(=O)C(O)(Cn1cncn1)c1ccc(Cl)cc1Cl` (stereo not given), the values for the MIC in test [1], in test [2] and in test [5] were 50 µg/mL (≈ 167 µM), > 100 µg/mL and 0.2 µg/mL (≈ 0.666 µM), respectively. Also, in test [3], the minimal effective concentration came to 0.04 µg/mL. For the same compound, in test [4], the No. of survivors is given as 2.

On to `OC(c1ccccc1Cl)C(O)(Cn1ccnc1)c1ccccc1Cl` (stereo not given), for which the figures for the MIC in test [1], in test [2] and in test [5] were 100 µg/mL (≈ 275 µM), > 100 µg/mL and 0.4 µg/mL (≈ 1.1 µM), respectively. The minimal effective concentration in test [3] stood at 1.25 µg/mL. In addition, the No. of survivors in test [4] is listed as 4.

For the compound `O=C1O[C@H](c2ccc(F)cc2)[C@@](Cn2cncn2)(c2ccc(Cl)cc2Cl)O1`, the MIC in test [1] was > 100 µg/mL; in test [2] it was 50 µg/mL (≈ 122 µM); in test [5], 0.1 µg/mL (≈ 0.245 µM). Further, the minimal effective concentration in test [3] was determined as 0.63 µg/mL. The No. of survivors in test [4] is 7.

As to `O=C(c1ccc(F)cc1)C(O)(Cn1cncn1)c1ccc(Cl)cc1Cl` (stereo not given), the MIC in test [1] was > 100 µg/mL; in test [2] it was > 100 µg/mL; in test [5] it was 0.1 µg/mL (≈ 0.263 µM). Also, the minimal effective concentration in test [3] is 1.25 µg/mL. In test [4], the No. of survivors is 2.

With `O=S1O[C@H](c2ccc(F)cc2)[C@@](Cn2cncn2)(c2ccc(Cl)cc2Cl)O1` (stereo not given in full), the minimal inhibitory concentration (MIC) in test [1] was 50 µg/mL (≈ 117 µM); in test [2], > 100 µg/mL; in test [5] it was 0.1 µg/mL (≈ 0.233 µM). The minimal effective concentration in test [3] worked out at 0.04 µg/mL. In addition, the No. of survivors in test [4] was found to be 4.

With `O=S1O[C@H](c2ccc(F)cc2)[C@](Cn2cncn2)(c2ccc(Cl)cc2Cl)O1` (stereo not given in full), the results for the MIC in test [1], in test [2] and in test [5] were > 100 µg/mL, > 100 µg/mL and 0.1 µg/mL (≈ 0.233 µM), respectively. In test [3], the minimal effective concentration is 0.04 µg/mL. Besides, the No. of survivors in test [4] is reported as 0.

Consider `CC(C)[C@H]1OC(=O)O[C@]1(Cn1cncn1)c1ccc(Cl)cc1Cl`, for which the figures for the MIC in test [1], in test [2] and in test [5] were > 100 µg/mL, 100 µg/mL (≈ 281 µM) and 3.1 µg/mL (≈ 8.7 µM), respectively. Besides, in test [3], the minimal effective concentration stood at 0.63 µg/mL. The No. of survivors in test [4] was 8.

Regarding `OC(c1ccc(Cl)cc1Cl)C(O)(Cn1cncn1)c1ccc(Cl)cc1Cl` (stereo not given), the MIC in test [1] is > 100 µg/mL; in test [2], 100 µg/mL (≈ 231 µM); in test [5] it was 0.1 µg/mL (≈ 0.231 µM). Moreover, the minimal effective concentration in test [3] was found to be 0.08 µg/mL. Also, the No. of survivors in test [4] was determined as 6.

With `O=C(c1ccccc1)C(O)(Cn1cncn1)c1ccc(Cl)cc1Cl` (stereo not given), the MIC in test [1] was > 100 µg/mL; in test [2], > 100 µg/mL; in test [5] it was 0.1 µg/mL (≈ 0.276 µM). Besides, the minimal effective concentration in test [3] worked out at 1.25 µg/mL. For the same compound, the No. of survivors in test [4] is given as 7.

For orientation: MIC means the lowest concentration found to suppress growth.
